# High-throughput results (PubChem)
# PGC1a acetyl inh = PGC1a acetylation modulation, inhibitor mode; inhibition, % at 15.6 µM; 0.17% of 350,000 active; U2OS PGC1a acetylation, AlphaScreen anti-acetyl-lysine; with virally co-expressed GCN5 acetyltransferase;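 active = every replicate shows inhibition of at least 40%; inconclusive = mean inhibition at least 40% but some replicate below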;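 note: 0% = neutral control wells and 100% = positive control wells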
# HIV Env fusion = HIV envelope-mediated fusion inhibition | HeLa-JRFL Env/CEM21 cell fusion, luciferase | inhibition, % at 12.3 µM | 1.1% of 360,000 active | AID 651610;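 active = mean replicate inhibition score of at least 50 and every replicate individually at or above 50; inconclusive = only one of the two criteria met; inactive = mean below 50 and not all replicates reaching 50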;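 note: 0% = plate neutral controls and 100% = maraviroc near 300 nM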
# Cneo AK release = causes C. neoformans cell lysis | adenylate kinase release luminescence, 4 h; normalised: neutral wells 0, clomiphene wells 100 | lysis activity, % at 15 µM | 0.2% of 360,000 active | AID 651654;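 active = mean lysis activity across replicates of at least 80%, whatever share of replicates individually reach that level; inactive = mean lysis activity below 80%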
#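 Assay system: log-phase C. neoformans yeast / Quantity: yeast cell density of 5 × 10^6 cells/mL / Medium: fresh YPD growth medium / Compound: single dose / Timing: static 4 h at 37 °C with compound, 1 h detection / Measured by: adenylate kinase release luminescence / Read-out: lysis from increased AK signal / Benchmarks: Clomiphene as positive lysis control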
# FGF22 binding = binders of recombinant human FGF22 by thermal shift; SYPRO orange fluorescence; percent of sucrose octasulfate shift, DMSO zero; activity (Tm shift, normalised), % at 9.99 µM; 1.5% of 340,000 active;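 active = mean Tm shift, scaled 0 neutral to 100 positive control, at about 1.3% or above, every replicate too, limit read from the data; inconclusive = no clear call, values can overlap the other calls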
# ERAP1 HTS inh = blocks human ERAP1 aminopeptidase activity; recombinant ERAP1, Leu-AMC fluorescence, 60 min; inhibition, % at 10.7 µM; AID 652197; Q9NZ08; 0.15% of 340,000 active;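 active = mean replicate inhibition of at least 30%, or all replicates individually reaching that 30% level; inactive = mean below 30% and not every replicate reaching it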;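 note: 0% = neutral control wells and 100% = L-leucinethiol positive control wells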
# Target sequence (Q9NZ08 whole entry, looked up): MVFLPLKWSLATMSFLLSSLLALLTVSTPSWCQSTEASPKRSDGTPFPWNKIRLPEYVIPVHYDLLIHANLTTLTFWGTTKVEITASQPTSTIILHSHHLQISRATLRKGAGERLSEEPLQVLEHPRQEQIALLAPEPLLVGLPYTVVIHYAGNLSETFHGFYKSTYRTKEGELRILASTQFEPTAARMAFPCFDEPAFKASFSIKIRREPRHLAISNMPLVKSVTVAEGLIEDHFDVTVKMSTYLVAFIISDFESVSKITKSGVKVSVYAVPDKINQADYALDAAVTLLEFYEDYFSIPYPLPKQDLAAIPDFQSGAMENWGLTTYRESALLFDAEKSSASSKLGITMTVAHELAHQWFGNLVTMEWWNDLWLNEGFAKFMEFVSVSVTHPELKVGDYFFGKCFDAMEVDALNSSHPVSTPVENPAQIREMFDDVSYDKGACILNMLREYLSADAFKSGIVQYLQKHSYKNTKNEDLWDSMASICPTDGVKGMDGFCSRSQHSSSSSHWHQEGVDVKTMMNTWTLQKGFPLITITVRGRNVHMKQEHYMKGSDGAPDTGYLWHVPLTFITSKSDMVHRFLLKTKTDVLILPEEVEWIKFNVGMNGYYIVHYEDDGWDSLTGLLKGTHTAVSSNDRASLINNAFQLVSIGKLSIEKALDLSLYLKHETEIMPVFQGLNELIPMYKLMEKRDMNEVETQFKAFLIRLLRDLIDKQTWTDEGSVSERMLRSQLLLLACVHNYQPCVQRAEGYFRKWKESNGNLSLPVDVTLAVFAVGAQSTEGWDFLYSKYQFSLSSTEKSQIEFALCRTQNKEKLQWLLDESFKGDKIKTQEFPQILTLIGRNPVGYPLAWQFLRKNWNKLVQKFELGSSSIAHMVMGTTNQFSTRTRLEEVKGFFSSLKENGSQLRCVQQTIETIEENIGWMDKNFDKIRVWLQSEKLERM
# Ecoli rRNA inh = inhibits bacterial ribosomal RNA function over humanized ribosomes | E. coli WT GFP vs humanized-ribosome RFP mutants, fluorescence, 24 h; stronger effect = lower value; DMSO median 0, no signal -100 | GFP signal change (wild-type ribosome), % (concentration not given with the values) | 1.6% of 350,000 active;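 active = significant combined selectivity score with lowered wild-type GFP, culture density cut under 30%, mutant RFP and density less affected; inactive = any of these conditions unmet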
# HepG2 cytotox = cytotoxic compounds in HepG2 cells | 30 tested, under 10 active | HepG2 viability, ATP luminescence, 72 h | activity change, negative = cytotoxicity, unspecified at 26 µM | shares compounds with Ecoli rRNA inh | AID 743480;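 active = compounds whose fitted half-maximal signal-loss concentration is at most twice their highest valid dose; inconclusive = flat curve with 30 to 70% signal loss, or poor fit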
# AID977621 = growth inhibition of wild-type GFP E. coli, dose response, H69 mutant RFP, cherry-pick; E. coli wild-type GFP strain growth, fluorescence, 24 h; activity change, negative = inhibition at 50 µM; AID 977621; shares compounds with Ecoli rRNA inh; 1,900 tested, under 10 active;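 active = Wild-type ribosome reporter drop at least double the humanized mutant ribosome reporter drop, growth loss under a set limit; inconclusive = no clear call, values can overlap the other calls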;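 note: wild-type GFP and H69 mutant RFP strains grown together 50/50 in each well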
# AID977628 = E. coli growth inhibition, wild-type GFP versus h24 humanized RFP strain, dose response, h24 mutant RFP vs wild-type GFP, cherry-pick; shares compounds with Ecoli rRNA inh; E. coli WT GFP strain growth, fluorescence, 24 h; activity change, negative = inhibition at 50 µM; 1,900 tested, under 10 active; AID 977628;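 active = compound lowering the normal-ribosome reporter at least twice as much as the humanized-ribosome reporter, growth loss under a set limit; inconclusive = no clear call, values can overlap the other calls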;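 note: wild-type GFP and h24 humanized RFP strains co-cultured 1 to 1 per well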
# * hit, by the source's call; ? = inconclusive; . = not tested or not shown; ! = a repeat was not active; [ ] = remark or other dose. Only some compounds are listed: those with a hit (about 3.5% of all), similar ones and a draw of the others.
SMILES,PGC1a acetyl inh,HIV Env fusion,Cneo AK release,FGF22 binding,ERAP1 HTS inh,Ecoli rRNA inh,AID977621,AID977628,others
C[C@@H]1CN([C@@H](C)CO)C(=O)c2cccc(NC(=O)c3nc4ccccc4s3)c2O[C@@H]1CN(C)CC1CC1,-9,-8[16.7 µM],12,0,-2,-28*!,-4.4,-10,
COc1ccc(NC(=S)NCc2cccs2)cc1OC,4,9,1,0,0,4,.,.,
COc1ccccc1-c1noc2ncnc(Nc3ccccc3C)c12,-6,13,-1,0,-2,-27*,-6.9,-17,
CO[C@H]1CN(C)C(=O)c2ccc(NC(=O)c3cnccn3)cc2OC[C@@H](C)N(CC2CC2)C[C@@H]1C,7,.,.,0,2,3,.,.,
O=C(Nc1cc(S(=O)(=O)N2CCOCC2)ccc1N1CCCC1)c1ccccc1F,-7,7,-8,.,-7,13,.,.,
CC[C@@H](C(=O)[C@@H](C)[C@@H](O)[C@H](C)[C@@H]1O[C@@H]([C@@H](CC)C(=O)O)CC[C@@H]1C)[C@H]1O[C@]2(C=C[C@@H](O)[C@]3(CC[C@@](C)([C@H]4CC[C@](O)(CC)[C@H](C)O4)O3)O2)[C@H](C)C[C@@H]1C,35,-13,2,0,-4,.,.,.,
O=C(CN1CCc2ccccc2C1)Nc1ccc(F)cc1F,-8,12,0,44*,1,-21*,-21,?,
CCS(=O)(=O)N[C@@H]1CC[C@H](CC(=O)NCc2ccc(Cl)cc2)O[C@@H]1CO,-9,4[16.7 µM],1,0,1,0,.,.,
COc1ccc2c3c(n(C)c2c1)[C@@H](CO)N(C(=O)Cc1ccccn1)CC31CCN(CC2CCCC2)CC1,.,.,.,0,5,8,.,.,
COc1ccc(C(=O)NCCC2=CCCCC2)cc1[N+](=O)[O-],.,5,-11,0,2,-22*,-13,-10,
Cc1ccc(Cl)cc1N1CCN(S(C)(=O)=O)CC1,-4,.,1,0,-1,-35*,.,?,
CCC(=O)Nc1ccc(NC(=S)NC(=O)/C=C/c2ccccc2)cc1,.,34,.,.,.,.,.,.,
COc1ccccc1C(=O)Nc1cccc2cccnc12,.,-7,-1,0,-2,-30*,-8.4,.,
Cc1noc(C)c1NC(=O)Nc1ccc2c(c1)C(=O)N([C@@H](C)CO)C[C@@H](C)[C@H](CN(C)C(=O)Nc1ccc3c(c1)OCO3)OCCCC[C@@H](C)O2,-4,9[16.7 µM],4,0,1,1,?,13,
COc1ccc(CCNC(=O)c2c(O)c3ccccc3n(C)c2=O)cc1,-3,-4,-1,0,-2,4,.,.,
Cc1ccc(C(O)Cn2cc([N+](=O)[O-])nc2C)cc1 (stereo unspecified),-3,-16,-4,0,1,-1,.,.,
O=C(O)c1cc(-c2cccs2)nn1-c1cccc(Cl)c1,6,0,-2,0,-4,-33*,-8.6,?,
O=C(C[C@H]1CC[C@H](NC(=O)Nc2ccccc2)[C@H](CO)O1)NCc1ccccn1,-4,6[16.7 µM],-1,0,0,4,.,.,
COc1ccc(OCC(=O)NC2CC(C)(C)NC(C)(C)C2)cc1,.,.,0,.,.,.,.,.,
CC1(Cc2ccccc2OC(F)(F)F)C(=O)Nc2ccc(OC(F)(F)F)cc21 (stereo unspecified),.,19,5,0,-1,5,.,.,
CC(C)OCc1ccc(C(=O)N2CCN(S(=O)(=O)c3ccc(Br)s3)CC2)cc1,-5,-11,2,0,6,-4,.,.,
O=C(Nc1cccc(S(=O)(=O)c2cccc(NC(=O)C3CC3)c2)c1)C1CC1,-1,.,1,0,-8,-23*,?,-9.1,
CCCCCc1ccc(-c2ccc(=O)[nH]n2)cc1,-24,50,-2,.,.,.,.,.,
O=C(O)c1ccccc1-c1ccccc1C(=O)Nc1ccc2c(c1)CCC2,9,4,-1,0,.,-21*,-12,.,
CN1OC[C@@H]2CN(C(=O)CCc3ccccc3)[C@H](c3ccc(-n4ccnc4)cc3)C[C@@H]21,1,4,-2,0,9,8,.,.,
SMILES,PGC1a acetyl inh,HIV Env fusion,Cneo AK release,FGF22 binding,ERAP1 HTS inh,Ecoli rRNA inh,AID977621,AID977628,others
Cc1nnnn1CC(=O)Nc1cccc([N+](=O)[O-])c1,1,3,.,42,4,4,.,.,
O=C(C1CCCC1)N1C[C@@H]2[C@H](c3ccccc31)[C@H](CO)N2C(=O)c1ccccc1F,-22,.,-6,1,0,1,.,.,
C[C@H](CO)N1C[C@H](C)[C@H](CN(C)C(=O)Nc2ccc(F)cc2)Oc2c(NC(=O)Nc3ccccc3)cccc2C1=O,5,.,-1,0,0,-23*,-8.6,?,
NC(=O)c1nn(Cc2ccccc2)c(=O)c2ccccc12,.,-27,2,0,-1,-7,.,.,
COc1cccc(C=NNC(=O)CCCC(=O)NN=Cc2cccc(OC)c2)c1,1,.,-19,0,-1,-2,.,.,
COc1ccc(NC(=O)CSc2c3c(nc4cc(Cl)ccc24)CCCC3)cc1OC,.,.,.,0,-1,0,.,.,
O=C(CCl)N(c1ccccc1)c1c[nH]c2ccccc12,-1,.,.,.,.,.,.,.,
O=C(C[C@H]1CC[C@H](NC(=O)Nc2ccccc2F)[C@H](CO)O1)NCc1ccc(-c2ccccc2)cc1,.,.,.,.,2,-20*,-6.5,?,
